For data set [1], the system named is Escherichia coli. As to the kind of experiment: Antibacterial activity against Escherichia coli at 1 mg/ml incubated for 18 hrs by well plate technique. It counts as functional. Conditions: for zone of inhibition at 1000 µg/mL: read-out: DIZ. Summed up: (§1)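 Bacteria kept on nutrient agar at 37 °C, grown statically in nutrient broth (start ~10-100 cfu/mL) at 37 °C for 18-24 h. Suspensions diluted in saline and spread on nutrient agar, then wells cut with a cork borer. Compound in DMSO at 1 or 0.5 mg/mL added to wells, 37 °C, 18 h. Inhibition zone diameter measured minus DMSO value; triplicate; streptomycin standard.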

The subject of data set [2] is Staphylococcus aureus. Description: Antibacterial activity against Staphylococcus aureus at 0.5 mg/ml incubated for 18 hrs by well plate technique. It counts as functional. Conditions: for zone of inhibition at 500 µg/mL: read-out: DIZ. An outline of the steps: as §1
Data set [3] is described as follows: Cytotoxicity against African green monkey Vero cells assessed as growth inhibition at 62.5 ug/ml after 72 hrs by MTT assay. The settings on record: chlorocebus sabaeus, read-out: GI. It counts as cell-based. Summed up:
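Vero cells grown in MEM + 10% FBS at 37 °C, 5% CO2. Seeded ~10,000 cells/well, 24 h to a partial monolayer. Compounds in DMSO diluted in MEM + 2% FBS (1 mg/ml stock, two-fold dilutions) for 72 h. MTT 3 h, formazan dissolved in propanol, A540. % inhibition = 100 − (mean OD test/mean OD control × 100).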
(In general: Formazan colour is commonly taken as a measure of viable cells.)

Data set [4] relates to Pseudomonas aeruginosa. Description: Antibacterial activity against Pseudomonas aeruginosa at 0.5 mg/ml incubated for 18 hrs by well plate technique. The class given is functional. The settings on record: for zone of inhibition at 500 µg/mL: read-out: DIZ. An outline of the steps: as §1
Data set [5] can be described thus: Antioxidant activity assessed as DPPH radical scavenging activity incubated for 10 mins by UV-visible spectrometry. It counts as physicochemical. An outline of the steps: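 DPPH free-radical scavenging; absorbance read at 517 nm against a methanol blank. % scavenging = (A control − A sample)/A control × 100.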
On the technique in general: The DPPH test is a chemical assay of radical scavenging.

Data set [6] relates to Aspergillus flavus. Description: Antifungal activity against Aspergillus flavus at 1 mg/ml incubated for 3 days. The settings on record: for zone of inhibition at 1000 µg/mL: 72 h, read-out: IZ. It counts as functional. Summed up:
(§2)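 Well plate method on potato dextrose agar. Fungal stock suspended in distilled water with Tween 80 and swabbed over plates. Samples in DMSO at 1 and 0.5 mg/mL added to wells, incubated 25 °C for 3 days, then scored for inhibition zones; fluconazole standard.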

Data set [7] concerns Pseudomonas aeruginosa. As to the kind of experiment: Antibacterial activity against Pseudomonas aeruginosa at 1 mg/ml incubated for 18 hrs by well plate technique. The settings on record: for zone of inhibition at 1000 µg/mL: read-out: DIZ. The class given is functional. An outline of the steps: as §1
The test system of data set [8] is Escherichia coli. Description: Antibacterial activity against Escherichia coli at 0.5 mg/ml incubated for 18 hrs by well plate technique. The class given is functional. The settings on record: for zone of inhibition at 500 µg/mL: read-out: DIZ. An outline of the steps: as §1
For data set [9], the system named is Staphylococcus aureus. Description: Antibacterial activity against Staphylococcus aureus at 1 mg/ml incubated for 18 hrs by well plate technique. It counts as functional. The settings on record: for zone of inhibition at 1000 µg/mL: read-out: DIZ. An outline of the steps:
as §1

The subject of data set [10] is Chrysosporium keratinophilum. Description: Antifungal activity against Chrysosporium keratinophilum at 1 mg/ml incubated for 3 days. It counts as functional. Conditions: for zone of inhibition at 1000 µg/mL: 72 h, read-out: IZ. An outline of the steps:
as §2

Data set [11] deals with Mycobacterium tuberculosis. Description: Antitubercular activity against Mycobacterium tuberculosis H37Rv ATCC 27294/XDR-TB incubated for 28 days by agar dilution method. The settings on record: 672 h. The class given is functional. An outline of the steps:
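Agar dilution: two-fold dilutions in Middlebrook 7H11 agar with OADC. Inoculum from fresh 7H11/OADC slants adjusted to 1 mg/mL wet weight in 0.05% Tween 80 saline, diluted 10^-2 (~10⁷ cfu/mL); 5 µL spotted per tube. Incubated 37 °C; MIC, lowest concentration fully inhibiting growth, read after 28 days, in triplicate.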
Background: In agar dilution the substance is mixed into plates at graded concentrations.

Data set [12] concerns Candida albicans. As to the kind of experiment: Antifungal activity against Candida albicans at 0.5 mg/ml incubated for 3 days. The settings on record: for zone of inhibition at 500 µg/mL: 72 h, read-out: IZ. The class given is functional. An outline of the steps:
as §2

Data set [13] has as its system Chrysosporium keratinophilum. Description: Antifungal activity against Chrysosporium keratinophilum at 0.5 mg/ml incubated for 3 days. It counts as functional. The settings on record: for zone of inhibition at 500 µg/mL: 72 h, read-out: IZ. An outline of the steps:
as §2

Data set [14] has as its system Salmonella typhi. Description: Antibacterial activity against Salmonella typhi at 0.5 mg/ml incubated for 18 hrs by well plate technique. It counts as functional. Conditions: for diameter of the inhibition zone (DIZ): Salmonella enterica subsp. enterica serovar Typhi. An outline of the steps:
(§3)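 Well diffusion on nutrient agar; strains kept on nutrient agar at 37 °C, grown statically in nutrient broth 18-24 h at 37 °C, diluted in saline, 0.1 ml spread per plate. Compounds in DMSO at 1 and 0.5 mg/mL added to cork-bored wells; 18 h at 37 °C. Inhibition zone diameter measured, DMSO value subtracted; triplicate; streptomycin reference.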

In data set [15] the test system is Aspergillus flavus. Description: Antifungal activity against Aspergillus flavus at 0.5 mg/ml incubated for 3 days. It counts as functional. Conditions: for zone of inhibition at 500 µg/mL: 72 h, read-out: IZ. Summed up: as §2
For data set [16], the system named is Salmonella typhi. As to the kind of experiment: Antibacterial activity against Salmonella typhi at 1 mg/ml incubated for 18 hrs by well plate technique. The class given is functional. Conditions: for diameter of the inhibition zone (DIZ): Salmonella enterica subsp. enterica serovar Typhi. Summed up: as §3
Data set [17] has as its system Candida albicans. As to the kind of experiment: Antifungal activity against Candida albicans at 1 mg/ml incubated for 3 days. It counts as functional. The settings on record: for zone of inhibition at 1000 µg/mL: 72 h, read-out: IZ. Summed up: as §2
The mark [18] stands for this setting: Salmonella enterica, read-out: DIZ.

The term MIC denotes the least concentration at which growth counts as inhibited.

In brackets after ≈: the same amount, converted by molar mass. Activity calls are given as the source filed them. No cut-off for these calls is given here.

On to `COc1ccc(-c2nc3sc(C)nn3c2-c2nc3ccccc3[nH]2)cc1`, for which the “diameter of the inhibition zone (DIZ)” value in the data set on Escherichia coli [1], in the data set with Staphylococcus aureus [2], in the data set with Pseudomonas aeruginosa [4], with Pseudomonas aeruginosa [7], with Escherichia coli [8] and in the data set on Staphylococcus aureus [9] was “inactive” throughout. Also, the “diameter of the inhibition zone (DIZ)” value in the data set with Salmonella typhi [14] and in the data set on Salmonella typhi [16] was “inactive” in each case. Further, the inhibition at 72 h, 62.5 ug/ml in [3] stood at 7.1%. Besides, the “inhibition (INH)” value in data set [5] is listed as 21.4%. Besides, the “inhibition zone (IZ)” value (in the data set with Aspergillus flavus [6]; in [10]; in the data set with Candida albicans [12]; in data set [13]; in the data set with Aspergillus flavus [15]; in the data set with Candida albicans [17]) was “inactive” throughout. In [11], this compound registered an MIC of 6.25 µg/mL (≈ 17.3 µM).

For the compound `Cc1ccc(-c2nn3c(-c4nc5cc(Cl)ccc5[nH]4)c(-c4ccc(Cl)cc4)nc3s2)cc1`, the zone of inhibition at 1000 µg/mL amounted to 4 mm in the data set with Escherichia coli [1]; 5 mm in the data set with Aspergillus flavus [6]; 3 mm in the data set on Pseudomonas aeruginosa [7]; 5 mm in the data set on Staphylococcus aureus [9]; 3 mm in [10]; 6 mm in the data set with Candida albicans [17]. The zone of inhibition at 500 µg/mL in the data set on Staphylococcus aureus [2] worked out at 3 mm; in the data set with Pseudomonas aeruginosa [4] it was 2 mm; in the data set with Escherichia coli [8], 2 mm; in the data set on Candida albicans [12], 4 mm; in data set [13], 1 mm; with Aspergillus flavus [15], 2 mm. Moreover, the inhibition at 72 h, 62.5 ug/ml in data set [3] stood at 7.4%. Besides, in data set [5], the “inhibition (INH)” value is on record as 65.7%. Further, in data set [11], inhibition of growth (MIC) required 3.12 µg/mL (≈ 6.56 µM). Besides, the “diameter of the inhibition zone (DIZ)” value in the data set with Salmonella typhi [14] and in the data set on Salmonella typhi [16] was “inactive” each time.

Take `Cc1nn2c(-c3nc4ccccc4[nH]3)c(-c3ccc(F)cc3)nc2s1`: the zone of inhibition at 1000 µg/mL with Escherichia coli [1] is 4 mm; with Aspergillus flavus [6], 3 mm; in the data set with Pseudomonas aeruginosa [7], 3 mm; with Staphylococcus aureus [9], 2 mm; in data set [10] it was 4 mm; in the data set on Salmonella typhi [16] (setting [18]) it was 2 mm. In addition, the zone of inhibition at 1000 µg/mL in the data set on Candida albicans [17] is 2 mm. The zone of inhibition at 500 µg/mL with Staphylococcus aureus [2] was 1 mm; with Pseudomonas aeruginosa [4], 2 mm; in the data set on Escherichia coli [8], 3 mm; in the data set on Candida albicans [12] it was 1 mm; in data set [13], 3 mm; in the data set with Salmonella typhi [14] (setting [18]), 1 mm. The zone of inhibition at 500 µg/mL in the data set with Aspergillus flavus [15] came to 2 mm. The inhibition at 72 h, 62.5 ug/ml in data set [3] came to 10.6%. For the same compound, the “inhibition (INH)” value in data set [5] is reported as 19.9%. It took 6.25 µg/mL (≈ 17.9 µM) to inhibit growth in data set [11] (MIC).

The values above are taken from ChEMBL document CHEMBL3414425, “Synthesis and biological evaluation of new imidazo[2,1-b][1,3,4]thiadiazole-benzimidazole derivatives” (Eur J Med Chem, 2015).
